Test results as given in the EternaBench riboswitch data.

Tested on: MS2 coat protein
Experiment: apparent Kd, MS2 coat protein; higher = weaker binding; RNA-MaP array; FMN 200 µM where present
Method in brief: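 Designs were transcribed by stalled E. coli RNA polymerase on Illumina sequencing-chip clusters. They were titrated with SNAP-549-labelled MS2 coat protein from 0.7 or 1.5 nM, doubling to 3 µM, without and then with constant ligand. Buffer: 100 mM Tris-HCl pH 7.5, 80 mM KCl, 4 mM MgCl2, BSA, DTT, yeast tRNA, Tween-20. Green signal was normalised to red-channel RNA signal and control-cluster median Fmax. Apparent Kd is the median of filtered per-cluster binding-curve fits.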

[1] = designed as: OFF switch for flavin mononucleotide, no ligand
[2] = ligand present: flavin mononucleotide, designed as: OFF switch for flavin mononucleotide
[3] = designed as: ON switch for flavin mononucleotide, no ligand
[4] = ligand present: flavin mononucleotide, designed as: ON switch for flavin mononucleotide

Row | Sequence | apparent Kd [1] [nM] | apparent Kd [2] [nM] | apparent Kd [3] [nM] | apparent Kd [4] [nM]
1 | GCUGACGAUGUAGGAUAUCUCGACGAUAAGUCGAGAGAAGGACAUGAGGAUCACCCAUGUACUCUAACGUCAGCGAGGAAACUC | 17.2 | 18.5 | – | –
2 | GCGCUUAUACAGAAGGCCAUAUACAUGAGGAUCACCCAUGUUACAUGGUGGAGGAUAUGUUAUUAAGUACAGGUAGAUGAGCGC | – | – | 5.98 | 5.38
3 | GACCCAAAUGAGAAGGUGUGUAUAAAUUAUAUACAAGGAUAUCGGUCGAGCGUGUUGACAUGAGGAUCACCCAUGUUGUGGGUU | – | – | 57.1 | 25.7
4 | UCGUUUGUACUAGGAUAUACCGACGAAAGAUCAGUAGAAGGAGUAACAGACAUGAGGAUCACCCAUGUAUGGGUCCUUAAACAA | 35.8 | 217 | – | –
5 | UUACUUCAUGAGAAGGACAUGAGGAUCACCCAUGUAGGAUAUCGUGGGAGACUGGUAUUGAAUCUUCGGAUUCAAUACCAGUCU | – | – | 56.9 | 9.15
6 | ACGGCAGUCGAAGGAUAUGGUUACAUGAGGAUCACCCAUGUCUAGGGUCUAAUUAGGUAUAAUUACCAGAAGGUCGAAGGCCUA | 90.5 | 123 | – | –
7 | CCAGCGUGUGUGAGGAUAUGCUGGUCCUUGGAUCAGCAGAAGGCACAUGAGGAUCACCCAUGUGAGAGCGUUGG | 19.6 | 86.1 | – | –
8 | UGUCGGAGCAGAGGAUAUACAUGAGGAUCACCCAUGUAAAUGAAAGAUAAGCUGGAAACAGCAAUGUAGAAGGCUGCUCCGACA | 18.4 | 88 | – | –
9 | UGGUACUAGGGAGGAUAUGGGAAGAUACAUGAGGAUCACCCAUGUUUAAGAAUGCCGAGCGGCAACUAGAAGGCCCUAGUACCU | – | – | 479 | 20.8
10 | UAAUCUCAGAUAGGAUAUAUAGGAUAACUUAAGACCGAACAUGAGGAUCACCCAUGUGAUUAUUCGUAGAAGGAUCAAUGACCC | – | – | 119 | 119
11 | CGAUUAUUGAUCCAUUUUUUCAACAUGAGGAUCACCCAUGUGCAGGAUAUCGUGAUUAUUAUCAACGAGAAGGGCAAAUUCACG | 49.5 | 145 | – | –
12 | UUUAUUUCGGCAGGAUAUACAUGUAUAUAUAUUCCUUCAUAUCUUAUUACAUGAGGAUCACCCAUGUAGAAGGGCCUUCUUCUC | 38.4 | 42.1 | – | –
13 | UGAUCUAUGUAGAAGGCCCAUAUCUAUAUUUAGGGAGGAUAUACAUGAGGAUCACCCAUGUAUAGAGCUAGUGGACUGGUCAGC | 48 | 69.4 | – | –
14 | GUUUCGUGAGGAUAUGUGGCUUCGAUCGUGCGAAAGAGGCUACAGAAGGCACAUGAGGAUCACCCAUGUUCCUC | 38.2 | 536 | – | –
15 | GGGUGCCCUGCAGAAGCGACAUGAGGAUCACCCAUGUAACGUAGAAGGGCCCGGAACUAAGGUGGGCAGGAUAUACUGUUAGGU | 6.76 | – | – | –
16 | UAACAGUUAGGAUAUACCAGGGUAUCCUCGCGGCGCCGAAAACAUGAGGAUCACCCAUGUAGAAGGAACCGUUU | 65 | 19.6 | – | –
17 | AAGGGCUGAGGAUAUGCGCGGGCAAGAUCCUCAAUCCCAAAACAUGAGGAUCACCCAUGUAGAAGGCAGAAAUA | 33.2 | 24.2 | – | –
18 | GACAUUAUAGGAUAUACAUGAGGAUCACCCAUGUCCGGCGGCCACCGCCAUUCACUGUGUAGAAGGGUAGUUUG | 87.9 | 68.8 | – | –
19 | UUUUAACAUGAGGAUCACCCAUGUGAGGAUAUCGAAAUUUAUAUUAAUAUUAUUAUUACGAGAAGGCACAUUUU | 71.9 | 91.1 | – | –
20 | CCUAAGGACACAGGAUAUAGCGUGGUGGGUGGGCUCCAACGACGAGCGGCGCUAGAAGGGUGACCACAUGAGGAUCACCCAUGU | – | – | 668 | 205
21 | AUGUUUCAUGUAGGAUAUGCAUAGCGUUGCUAUGCAGAAGGACAUGAGGAUCACCCAUGUAUAUUAUCAUUACAUAUCAUACAU | 45.7 | 546 | – | –
22 | UUCGGCGCAGGAUAUACAGUUUUGUGUUGAAUCGGCGCGGGACAUGAGGAUCACCCAUGUAGAAGGGUGUUGAA | 682 | 470 | – | –
23 | UUAGCGUAGGUAAGGAUAUGCUGGUCUAAUGAUCAGCAGAAGGUACAUGAGGAUCACCCAUGUGGAUUCGUUAU | 18.5 | 37 | – | –
24 | UAGAGUCUUGAGGAUAUUGGUACGUACCGGUCCCAAGAAGGCGAGACAUGAGGAUCACCCAUGUGACCGUGAGC | 31.9 | 47.8 | – | –
25 | CGAUGUUAUGCAGGAUAUCUCUCUUGUUAGAGGAGAGAAGGGCAUAGGGAGACAUACGCCUUAUUACAUGAGGAUCACCCAUGU | 9.38 | 8.24 | – | –
26 | AAAAAAAAAACUGAGGAUAUGAAAUAAUAGACAUGAGGAUCACCCAUGUUUUCGGUCGAAAAAAUGCAGAAGGCAGAAAAAAAAAA | – | – | 31.6 | 29.1
27 | GAUAGGAAGUAAGGAUAUAGACAUGAGGAUCACCCAUGUCUGUGCCGCGUGGAUGAAGGGAGUGUCUAGAAGGUACUGCUCUGU | 15.5 | 7.5 | – | –
28 | ACCAGUGACACAGGAUAUCCGUGCAUGUAGCACGGAGAAGGGUGUUCCAAUCAACUCACAUGAGGAUCACCCAUGUGCUACUUG | – | – | 176 | 59.8

Row | Sequence | apparent Kd [1] [nM] | apparent Kd [2] [nM] | apparent Kd [3] [nM] | apparent Kd [4] [nM]
29 | CGAUAGGACAGAGGAUAUACGUGCUAGAGAUACUAGCAAAAUUUCCUCACAUGAGGAUCACCCAUGUAGAAGGCUGUCCUAUCG | 15.6 | 439 | – | –
30 | UGUCGGAGCAGAGGAUAUUACAUGAGGAUCACCCAUGUAUGAACCAAUAGCUGGAAACAGCAAUGUAAGAAGGCUGCUCCGAUA | 11.8 | 166 | – | –
31 | CUUCUGUCAGGAUAUGCGAAUCACCACUGGGUCAGCGGUGAGCAGAAGGGACAUGAGGAUCACCCAUGUAAAGU | 40.5 | 171 | – | –
32 | CUAUUAUUGAUCCAUUUUUUCAACAUGAGGAUCACCCAUGUGCAGGAUAUCGUGAUUAUUAUCAACGAGAAGGGCAGAUUCACG | 59.3 | 178 | – | –
33 | AUGACAGGCAGAGCGCAACGGCGAACAUGAGGAUCACCCAUGUAGGAUAUGCUACACAAAGUGUAGCAGAAGGACAUGCGACGA | 48.3 | 206 | – | –
34 | CUGUGACGGUGCGCAAGUGGACGGAGAAGGGUCACAUGAGGAUCACCCAUGUGGGCCUGCUAUUGACAGGAUAUCCGUUCGUAC | 5.94 | 6.46 | – | –
35 | UUAUUUUUACAGAAGGUUUAAUAAUAUAUAUGAGAAGGAUAUGUAACAUGAGGAUCACCCAUGUUUCAUCUAUAUGAGGAUCAU | 6.69 | 6.32 | – | –
36 | GGAGAACAUGAGGAUCACCCAUGUGGAUGGGCGCUAGGAUAUGCGAGAGGGUGAAGAGAAGCAGAAGGAGUGGAUA | – | – | 141 | 142
37 | CAGGUAGACUGAGGAUAUACAAUAAAGACCUAGUCUAUCUAGGUCUCCACAUGAGGAUCACCCAUGUAGAAGGCAGUCUGCCUG | 18.1 | 44.2 | – | –
38 | AAGAGACAUCAGAAGGGAGCCCGCACGCGCGGCUCAGGAUAUGAGAUCUUAUGUAGUACGACAUGAGGAUCACCCAUGUCCGCG | – | – | 37.8 | 7.97
39 | GUGGAGUACGUAGGAUAUGUAGGAUAUUCCUACAUGAGGAUCACCCAUGUAAGCAUGGAAGAAGGACAGAAGGACGUGCUCCAG | – | – | 231 | 12.1
40 | UUGGACGUCGUAGGAUAUGUAGGAUAUUCCUACAUGAGGAUCACCCAUGUUGACAUGGAAGAAGGACAGAAGGGCGAUGUCCAU | – | – | 352 | 5.27
41 | CGCUAGUCAGGAUAUACGAACAUGUCAAAAGACGUGAAGGGACAUGAGGAUCACCCAUGUAGAAGGGACUAGCC | 32.8 | 115 | – | –
42 | GUAAGCGACCAGAAGGGUGACAUGAGGAUCACCCAUGUAGAUGUGUUCCCGCUUGGGAACCGUCCACAGGAUAUGGUUGGCUAU | – | – | 35.3 | 18
43 | GAAUAAUUGAUCCUUUUUUAUUACAUGAGGAUCACCCAUGUGCAGGAUAUCGAUUGUUGUAGUUUCGAGAAGGGCAAGAACUGU | 187 | 280 | – | –
44 | GUGUAGUCAGGAUAUACAUAGGAAGAGAAGAGAAGAGAAGCACAUGAGGAUCACCCAUGUAGAAGGGACAGUGU | 70.9 | 82.9 | – | –
45 | GUAGCAUGCCAAGGAUAUUCAUAUAGUAGGCAAACAUGAGGAUCACCCAUGUAAUGAGAGCACUGGGAGAAGGUGGGAUGCUAC | – | – | 28.6 | 21.4
46 | GCGCGGAACCUAGGAUAUCCGGCAUGGACGGGUGGUAGGUCUCCCACAUGAGGAUCACCCAUGUAGGAGAAGGAGGAUCACGGG | 6.17 | 6.83 | – | –
47 | CUAUUACGAGGAUAUGAUUUAAAUAACAUGAGGAUCACCCAUGUUUUUACGUUAUUAUGUUCAGAAGGCGUAUUGU | 26.5 | 19.4 | – | –
48 | AUCCUGCGAGGAUAUACUUACUUUUUUUCAUUUGGUUGCGAACAUGAGGAUCACCCAUGUAGAAGGUGCAUAAC | 22.9 | 24.7 | – | –
49 | UAGCGCUGUCGAGAGGAUAUGCGGUGAUGGACAUGAGGAUCACCCAUGUUAGCGAUAGCAUUACGGUAGAAGGCUCUACAGCUGC | – | – | 27.6 | 13.6
50 | UCUUAUUGCAAGGAUAUGCAAAUUAUUUUUUAAGCAGAAGGUGCAACAUGAGGAUCACCCAUGUUUCCGGGCAA | 15.3 | 42.9 | – | –
51 | GAAAUACAUGAGGAUCACCCAUGUAAGGAUAUGCUAGCGGUCGGCUGACUGACUGCUAGCAGAAGGUACAUGAU | 80.9 | 108 | – | –
52 | AAUAACGGAGCUACAUGAGGAUCACCCAUGUACGGGUGAUCCUAGGAUAUGCCCGCAACUAUGUCGCAGAAGGAGGGUUGCCCA | – | – | 20.4 | 39.7
53 | GAUUAACAUGAGGAUCACCCAUGUCGUUAAAUGGGAGGAUAUACGUGGACCGUAGUCCGCGUAGAAGGCCUAAUUG | – | – | 144 | 29.2
54 | GAUCAACAUGAGGAUCACCCAUGUGAGGAUAUGAUACUAUGUACUUCGGUACAUAGUAUCAGAAGGCAUAUAAA | 44.7 | 35.2 | – | –
55 | UAUCCGCUAGGAUAUACUAUAUUGUCCUCGUGAGUGAUGCUACAUGAGGAUCACCCAUGUAGAAGGAGCGCGUG | 27.3 | 30.6 | – | –
